# Measured values taken from ChEMBL document CHEMBL5034008, “Diversity-Oriented A3-Macrocyclization for Studying Influences of Ring-Size and Shape of Cyclic Peptides: CD36 Receptor Modulators” (J Med Chem, 2021).
# Non-standard residues stand in square brackets, D forms with d. Residues, ends and D or L forms follow the SMILES beside them. ξ: configuration not given here. *: point of attachment. X1 = CCCCCCCCCCCCCCCC(=O)OCC(C*)OC(=O)CCCCCCCCCCCCCCC; ξC = NC(CS)C(=O)O
# How the values were obtained:
# [1] = target: Platelet glycoprotein 4 (Mus musculus) (UniProt Q08857); assay: Modulation of CD36 receptor in mouse RAW 264.7 cells assessed as inhibition of R-FSL-1-induced CCl-2 production at competitive receptor binding assay IC50 concentration pretreated for 30 mins followed by R-FSL-1 stimulation measured after 19 hrs by ELISA relative to R-FSL-1; assay type: cell-based; parameters: scale not given: the % may be the effect or the level left
# Platelet glycoprotein 4 (Mus musculus), sequence (Q08857 whole entry): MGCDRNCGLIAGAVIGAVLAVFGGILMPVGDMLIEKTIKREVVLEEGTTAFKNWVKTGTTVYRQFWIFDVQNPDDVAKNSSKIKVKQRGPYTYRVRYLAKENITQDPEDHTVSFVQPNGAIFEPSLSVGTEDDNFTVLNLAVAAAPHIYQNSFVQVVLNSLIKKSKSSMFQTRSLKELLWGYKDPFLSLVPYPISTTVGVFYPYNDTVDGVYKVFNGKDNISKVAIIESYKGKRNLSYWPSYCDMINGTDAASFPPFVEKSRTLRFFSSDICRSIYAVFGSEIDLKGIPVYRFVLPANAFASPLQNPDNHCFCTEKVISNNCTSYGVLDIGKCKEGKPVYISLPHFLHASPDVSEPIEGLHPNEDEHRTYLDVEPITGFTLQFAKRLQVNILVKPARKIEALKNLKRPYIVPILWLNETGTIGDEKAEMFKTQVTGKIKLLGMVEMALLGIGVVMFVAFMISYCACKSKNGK
# [2] = target: Platelet glycoprotein 4 (Mus musculus) (UniProt Q08857); assay: Modulation of CD36 receptor in mouse BMA3.1A7 cells assessed as inhibition of R-FSL-1-induced IL-1beta production […] measured after 4 hrs by ELISA; assay type: cell-based; conditions: filed as modulator, time 4.5 hrs
# [3] = target: Platelet glycoprotein 4 (Mus musculus) (UniProt Q08857); assay: Modulation of CD36 receptor in mouse BMA3.1A7 cells assessed as inhibition of R-FSL-1-induced IL-1beta production at competitive receptor binding assay IC50 concentration pretreated for 30 mins followed by R-FSL-1 stimulation measured after 4 hrs by ELISA relative to R-FSL-1; assay type: cell-based; parameters: scale not given: the % may be the effect or the level left; conditions: time 4.5 hrs
# [4] = target: Platelet glycoprotein 4 (Mus musculus) (UniProt Q08857); assay: Modulation of CD36 receptor in mouse RAW 264.7 cells assessed as inhibition of R-FSL-1-induced TNFalpha production at competitive receptor binding assay IC50 concentration pretreated for 30 mins followed by R-FSL-1 stimulation measured after 19 hrs by ELISA relative to R-FSL-1; assay type: cell-based; parameters: scale not given: the % may be the effect or the level left; conditions: RAW264.7, time 19.5 hrs
# [5] = target: Platelet glycoprotein 4 (Mus musculus) (UniProt Q08857); assay: Modulation of CD36 receptor in mouse RAW 264.7 cells assessed as inhibition of R-FSL-1-induced NO production pretreated for 30 mins followed by R-FSL-1 stimulation measured after 1140 min by fluorescence plate reader assay; assay type: cell-based; conditions: RAW264.7, filed as modulator, time 1170.0 min
# Procedure, shortened: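 RAW 264.7 cells seeded at 1.5 × 10^5 per well in DMEM with pen/strep. After 2 h, medium changed to DMEM with 0.2% BSA containing peptide. Cells stimulated with R-FSL-1 at 300 ng/mL for 19 h. Nitrite in 25 μL supernatant reacted with 0.5 μg 2,3-diaminonaphthalene in 50 mM phosphate pH 7.5, 15 min at room temperature in the dark, stopped with NaOH. Fluorescence read.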
# [6] = target: Platelet glycoprotein 4 (Mus musculus) (UniProt Q08857); assay: Modulation of CD36 receptor in mouse RAW 264.7 cells assessed as inhibition of R-FSL-1-induced CCL-2 production pretreated for 30 mins followed by R-FSL-1 stimulation measured after 4 hrs by ELISA; assay type: cell-based; conditions: RAW264.7, filed as modulator, time 4.5 hrs
# Procedure, shortened: (§1)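 RAW 264.7 cells seeded at 1.5 × 10^5 per well and weaned overnight in DMEM with 1% pen/strep. Medium then changed to DMEM with 0.2% BSA. Cells pretreated 30 min with peptide at 10^-7 M, with linear [azaTyr4]-GHRP-6 as reference. Stimulated with R-FSL-1 at 300 ng/mL for 4 h at 37 °C. TNF-α or CCL-2 in supernatant measured by ELISA. Inhibition % = (FSL-1 − treated)/(FSL-1 − basal) × 100.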
# Platelet glycoprotein 4 = Platelet glycoprotein 4 (Rattus norvegicus, UniProt Q07969); assay: Displacement of [125I]-Tyr-Bpa-Ala-hexarelin from rat CD36 receptor in heart tissue membrane incubated for 60 mins by competitive receptor binding assay; assay type: cell membranes
# Platelet glycoprotein 4, sequence (Q07969 whole entry): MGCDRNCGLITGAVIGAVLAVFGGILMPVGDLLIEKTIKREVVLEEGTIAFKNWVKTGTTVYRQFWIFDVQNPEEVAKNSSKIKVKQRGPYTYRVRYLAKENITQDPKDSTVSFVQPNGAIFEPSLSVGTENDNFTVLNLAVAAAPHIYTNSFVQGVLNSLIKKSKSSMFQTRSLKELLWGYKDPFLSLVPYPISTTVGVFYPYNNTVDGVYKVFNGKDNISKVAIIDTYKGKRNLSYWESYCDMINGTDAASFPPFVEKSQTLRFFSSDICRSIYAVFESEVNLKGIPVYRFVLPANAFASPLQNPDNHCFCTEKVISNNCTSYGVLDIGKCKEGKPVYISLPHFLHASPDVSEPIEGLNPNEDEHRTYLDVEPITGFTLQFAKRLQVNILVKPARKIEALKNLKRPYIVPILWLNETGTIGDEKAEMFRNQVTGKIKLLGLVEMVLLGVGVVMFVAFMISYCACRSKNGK
# Procedure, shortened: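 Rat heart membranes (50 μg) incubated in the dark with 250,000 cpm [125I]-Tyr-Bpa-Ala-hexarelin in 50 mM Tris-HCl pH 7.4, 2 mM EGTA, 0.05% bacitracin, with competitor at 0.1–10 μM; hexarelin as reference. Nonspecific binding defined with 50 μM peptide. 60 min at 22 °C, then UV photolysis at 365 nm for 15 min at 4 °C. Pellets resolved on 7.5% SDS-PAGE.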
# [7] = target: Platelet glycoprotein 4 (Mus musculus) (UniProt Q08857); assay: Modulation of CD36 receptor in mouse RAW 264.7 cells assessed as inhibition of R-FSL-1-induced TNFalpha production pretreated for 30 mins followed by R-FSL-1 stimulation measured after 4 hrs by ELISA; assay type: cell-based; conditions: RAW264.7, filed as modulator, time 4.5 hrs; procedure, shortened: as §1
# [8] = target: Platelet glycoprotein 4 (Mus musculus) (UniProt Q08857); assay: Modulation of CD36 receptor in mouse RAW 264.7 cells assessed as inhibition of R-FSL-1-induced NO production at competitive receptor binding assay IC50 concentration pretreated for 30 mins followed by R-FSL-1 stimulation measured after 19 hrs by fluorescence plate reader assay relative to R-FSL-1; assay type: cell-based; parameters: scale not given: the % may be the effect or the level left
# [9] = RAW264.7, filed as modulator, time 19.5 hrs
"Activity ([1]; RAW264.7, time 19.5 hrs) [%]",Activity [2] [pmol],Activity ([3]; filed as modulator) [%],Activity [4] [%],Activity [5] [µM],Activity [6] [pmol],IC50 (Platelet glycoprotein 4) [µM],Activity [7] [pmol],"Activity ([8]; RAW264.7, time 1170.0 min) [%]",Activity [3] [%],"Activity [1, 9] [%]","Activity ([8]; RAW264.7, filed as modulator, time 1170.0 min) [%]",Compound
28,271,41,19,2.26,857,4.75,4180,27,–,–,–,C=CCN1CC#CCN(NC(=O)[C@H](C)N)C(=O)N[C@H](Cc2c[nH]c3ccccc23)C(=O)N[C@@H](C)C(=O)N[C@@H](Cc2c[nH]c3ccccc23)C(=O)N[C@H](Cc2ccccc2)C(=O)N[C@H](C(N)=O)CC1
36,351,–,10,2.45,785,–,4560,18,18,–,–,C=CCN1CC#CCN(NC(C)=O)C(=O)N[C@H](Cc2c[nH]c3ccccc23)C(=O)N[C@@H](C)C(=O)N[C@@H](Cc2c[nH]c3ccccc23)C(=O)N[C@H](Cc2ccccc2)C(=O)N[C@H](C(N)=O)CCCC1
13,313,–,12,2.75,918,1.86,4460,4,29,–,–,CCCN1CC#CCN(NC(=O)[C@H](C)N)C(=O)N[C@H](Cc2c[nH]c3ccccc23)C(=O)N[C@@H](C)C(=O)N[C@@H](Cc2c[nH]c3ccccc23)C(=O)N[C@H](Cc2ccccc2)C(=O)N[C@H](C(N)=O)CCCC1
15,411,–,8,2.52,971,13.1,4650,15,0,–,–,C=CCN1CC#CCN(NC(=O)[C@H](C)N)C(=O)N[C@H](Cc2c[nH]c3ccccc23)C(=O)N[C@@H](C)C(=O)N[C@@H](Cc2c[nH]c3ccccc23)C(=O)N[C@H](Cc2ccccc2)C(=O)N[C@H](C(N)=O)CCC1
21,366,–,8,2.53,984,3.06,4620,14,13,–,–,C[C@H](N)C(=O)NN1CC#CCN(CC2CC2)CCCC[C@@H](C(N)=O)NC(=O)[C@@H](Cc2ccccc2)NC(=O)[C@H](Cc2c[nH]c3ccccc23)NC(=O)[C@H](C)NC(=O)[C@@H](Cc2c[nH]c3ccccc23)NC1=O
–,253,46,25,2.11,672,0.1,3940,35,–,50,–,C=CCN1CC#CCN(NC(=O)[C@H](C)N)C(=O)N[C@H](Cc2c[nH]c3ccccc23)C(=O)N[C@@H](C)C(=O)N[C@@H](Cc2c[nH]c3ccccc23)C(=O)N[C@H](Cc2ccccc2)C(=O)N[C@H](C(N)=O)CCCC1
–,410,–,–,2.82,1100,–,4970,–,–,–,–,CCCCCCCCCCCCCCCC(=O)OCC(CSCC(N)C(=O)NCC(=O)N[C@@H](CC(=O)O)C(=O)N1CCC[C@H]1C(=O)N[C@@H](CCCCN)C(=O)N[C@@H](Cc1cnc[nH]1)C(=O)N1CCC[C@H]1C(=O)N[C@@H](CCCCN)C(=O)N[C@@H](CO)C(=O)N[C@@H](Cc1ccccc1)C(=O)O)OC(=O)CCCCCCCCCCCCCCC (some centres not stated) (H-[ξC](X1)GDPKHPKSF-OH)
8,381,–,5,2.81,1030,22.8,4760,0,9,–,–,C=CCN1CC#CCN(NC(=O)[C@H](C)N)C(=O)N[C@@H](C)C(=O)N[C@@H](Cc2c[nH]c3ccccc23)C(=O)N[C@H](Cc2ccccc2)C(=O)N[C@H](C(N)=O)CCC1
6,388,–,2,2.72,1040,> 50,4900,5,7,–,–,C=CCN1CC#CCN(N)C(=O)N[C@H](Cc2c[nH]c3ccccc23)C(=O)N[C@@H](C)C(=O)N[C@@H](Cc2c[nH]c3ccccc23)C(=O)N[C@H](Cc2ccccc2)C(=O)N[C@H](C(N)=O)CCCC1
39,291,–,27,2.3,758,–,3840,–,35,–,25,C=CCN1CC#CCN(NC(=O)[C@H](C)N)C(=O)N[C@@H](C)C(=O)N[C@@H](Cc2c[nH]c3ccccc23)C(=O)N[C@H](Cc2ccccc2)C(=O)N[C@H](C(N)=O)CCCC1
23,312,–,3,2.57,903,9.05,4820,12,9,–,–,C[C@H](N)C(=O)NN1C/C=C\CN(CC2CC2)CCCC[C@@H](C(N)=O)NC(=O)[C@@H](Cc2ccccc2)NC(=O)[C@H](Cc2c[nH]c3ccccc23)NC(=O)[C@H](C)NC(=O)[C@@H](Cc2c[nH]c3ccccc23)NC1=O
15,378,–,-4,2.74,969,10.2,5120,4,6,–,–,C=CCN1CC#CCN(NC(=O)[C@H](C)N)S(=O)(=O)N[C@H](Cc2c[nH]c3ccccc23)C(=O)N[C@@H](C)C(=O)N[C@@H](Cc2c[nH]c3ccccc23)C(=O)N[C@H](Cc2ccccc2)C(=O)N[C@H](C(N)=O)CCCC1
34,312,–,21,2.08,802,2.26,4110,36,29,–,–,CCCN1CCCC[C@@H](C(N)=O)NC(=O)[C@@H](Cc2ccccc2)NC(=O)[C@H](Cc2c[nH]c3ccccc23)NC(=O)[C@H](C)NC(=O)[C@@H](Cc2c[nH]c3ccccc23)NC(=O)N(NC(=O)[C@H](C)N)CCCC1
–,304,–,22,2.35,707,–,4040,23,32,45,–,C=CCN1CC#CCN(NC(=O)[C@H](C)NC(C)=O)C(=O)N[C@H](Cc2c[nH]c3ccccc23)C(=O)N[C@@H](C)C(=O)N[C@@H](Cc2c[nH]c3ccccc23)C(=O)N[C@H](Cc2ccccc2)C(=O)N[C@H](C(N)=O)CCCC1
17,389,–,3,2.51,954,10.2,4850,15,6,–,–,C=CCN1CC#CCN(NC(=O)[C@H](C)N)C(=O)N[C@@H](C)C(=O)N[C@@H](Cc2c[nH]c3ccccc23)C(=O)N[C@H](Cc2ccccc2)C(=O)N[C@H](C(N)=O)CC1
